CSN inh: blocks human CSN-mediated cullin deneddylation; Q92905; Purified CSN, SCF-Nedd8-OG deneddylation, fluorescence polarization; inhibition, % at 12.5 µM; 0.38% of 360,000 active; AID 651999;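 active means pattern-corrected inhibition above about 35%, with an unprinted fluorescence ratio check between 0.5 and 1.5, limit read from the data, passing the limit was not always enough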;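 further: 0% = enzyme with substrate and 100% = substrate without enzyme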
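test system = HEK293T-derived human Csn5 enzyme | amount = 0.24 nM Csn5 enzyme, final concentration | medium = Tris/NaCl/DTT buffer, pH 7.5 | schedule = 90 min reaction at room temperature | signal = FP | evaluation = inhibition of Csn5 cleavage, % | compound dosing = single dose of 12.5 µM compound with 0.25% DMSO | probe or stimulus = 10 nM SCFSkp2-Nedd8OG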
PREPL inhibitor: inhibits the human prolyl oligopeptidase-like enzyme; recombinant PREPL, fluorescence polarization activity-based probe; 0.68% of 320,000 active; inhibition, % at 5.96 µM; AID 2751; in the data active means inhibition above about 43%;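 further: 0% = enzyme with DMSO and 100% = wells lacking enzyme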
Target sequence (Q4J6C6 whole entry, looked up): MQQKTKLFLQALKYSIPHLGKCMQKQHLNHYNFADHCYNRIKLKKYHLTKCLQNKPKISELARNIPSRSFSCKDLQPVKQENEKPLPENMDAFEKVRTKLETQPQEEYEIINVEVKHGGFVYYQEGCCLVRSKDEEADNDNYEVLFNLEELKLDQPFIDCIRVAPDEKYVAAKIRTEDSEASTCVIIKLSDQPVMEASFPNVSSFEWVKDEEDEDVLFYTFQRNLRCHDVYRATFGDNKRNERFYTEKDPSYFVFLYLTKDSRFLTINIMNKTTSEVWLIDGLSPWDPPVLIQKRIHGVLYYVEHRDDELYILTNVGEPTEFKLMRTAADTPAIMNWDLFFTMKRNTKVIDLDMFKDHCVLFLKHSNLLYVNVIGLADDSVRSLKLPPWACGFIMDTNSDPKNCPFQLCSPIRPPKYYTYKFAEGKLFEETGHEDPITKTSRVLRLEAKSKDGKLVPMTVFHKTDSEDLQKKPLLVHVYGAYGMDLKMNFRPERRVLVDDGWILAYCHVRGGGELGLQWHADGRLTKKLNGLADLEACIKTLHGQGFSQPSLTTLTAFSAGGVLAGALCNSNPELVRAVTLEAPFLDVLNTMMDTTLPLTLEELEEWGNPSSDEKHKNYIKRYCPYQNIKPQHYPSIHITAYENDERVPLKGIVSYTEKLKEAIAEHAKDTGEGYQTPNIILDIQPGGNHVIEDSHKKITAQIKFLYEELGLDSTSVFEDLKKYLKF
Neddyl block: blocks human cullin neddylation; TR-FRET cullin neddylation, biochemical; P61081+Q13564; 0.58% of 360,000 active; inhibition, % at 25 µM; in the data active means inhibition above about 36%
Rpn11 block: Rpn11 (human) deubiquitinase inhibition | O00487 | human 26S proteasome, Ub4-pepOG fluorescence polarization; 20S core pre-blocked with epoxomicin | inhibition, % at 20 µM | 0.59% of 360,000 active | AID 588493;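 active means inhibition at 20 µM, scaled to each plate's controls, above about 33%, limit read from the data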
TbMetRS inhib: Trypanosoma brucei MetRS inhibition | purified T. brucei MetRS, ATP depletion, Kinase-Glo luminescence | inhibition, % at 11.9 µM | 0.4% of 360,000 active | AID 624268;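 active means inhibition above a per-plate cutoff of the control wells' mean inhibition plus 3 SD, cut at about 5.5% in these data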;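 further: 0% = DMSO wells median and 100% = median of wells with control inhibitor compound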
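System: purified T. brucei MetRS enzyme / Detection: Kinase-Glo luciferase luminescence reporting remaining unconsumed ATP / Medium: HEPES buffer with MgCl2, KCl, DTT, spermine, BSA, pyrophosphatase / Replication: singlicate, one well per compound / Evaluation: percent inhibition relative to median high and low control wells / Schedule: 2 h aminoacylation at 25 °C after 15 min preincubation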
HNF4A DNA FP: change in binding of human HNF4 alpha to DNA | HNF4a-FITC DNA binding, fluorescence polarization, 1 h | 0.3% of 360,000 active | activity change, % at 10 µM; in the data active means activity change above about 30%, passing the limit was not always enough
Tb MetRS conf: Trypanosoma brucei MetRS inhibition confirmed | T. brucei MetRS enzyme, luminescence (ATP depletion) | inhibition, % at 11.9 µM | shares compounds with TbMetRS inhib | 93% of 1,400 active; in the data active means inhibition above about 7%
Jurkat tox: Jurkat T cell cytotoxicity for MetRS hits. shares compounds with TbMetRS inhib. Jurkat cells viability, ATP luminescence. inhibition, % at 8.3 µM. 12% of 1,400 active. AID 624413; in the data active means inhibition above about 15%;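 further: 0% = vehicle and 100% = reference inhibitor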
TbMetRS FP orth: orthogonal test for Trypanosoma brucei MetRS inhibitors; shares compounds with TbMetRS inhib; purified T. brucei MetRS, fluorescence polarization; inhibition, % at 11.9 µM; 44% of 1,400 active; in the data active means inhibition above about 17%;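 further: 0% = vehicle wells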
The depositor's hits bear a star; nt = no result given. Shown are actives, neighbours in structure and some others; about 2.4% of the full set was active somewhere.

SMILES	CSN inh	PREPL inhibitor	Neddyl block	Rpn11 block	TbMetRS inhib	HNF4A DNA FP	Tb MetRS conf	Jurkat tox	TbMetRS FP orth
C[C@H](O)[C@@H]1CN2CCc3c([nH]c4ccccc34)[C@@H]2C[C@@H]1N(C)C(=S)NCCc1ccccc1	-69	nt	35	-162	7.8*	-119	6.7*	6	11
C#CCN(C)CCCOc1ccc(Cl)cc1Cl	-6	-13	-4	-3	7.3*	1	18*	6	3
O=C(N/N=C/C1=C(N2CCOCC2)C(=C\c2ccccc2)/CC1)Nc1ccccc1	0	-8	1	19	2	3	nt	nt	nt
Cc1ccc2c(c1)CCO[C@@]21O[C@H](CCO)C[C@H](O)[C@H]1O	3	nt	-6	-6	0	3	nt	nt	nt
O=c1c(Cc2ccc(Cl)cc2Cl)c(O)ccn1Cc1ccncc1	11	0	5	-3	27*	-1	39*	-2	27*
Cc1ccc(S(=O)(=O)Nc2ccccc2NS(=O)(=O)c2ccc(C)cc2)cc1	5	nt	3	2	0	2	nt	nt	nt
Cc1cc(NC(=O)c2ccccc2)ccc1NC(=O)Cc1ccccc1	2	-2	19	-5	-2	-2	nt	nt	nt
CCCCC(=O)N1CCN(c2nc3ccc(F)cc3s2)CC1	-1	13	3	-6	-1	3	nt	nt	nt
S=c1[nH]nc(CCc2nc3ccccc3[nH]2)n1-c1cccc(Cl)c1	5	-6	8	1	7.7*	-3	14*	-7	1
Nc1nc(=O)c2ccccc2s1	-2	nt	-2	4	0	-1	nt	nt	nt
S=C(NCc1cccs1)Nc1cc(Cl)cc(Cl)c1	-2	-11	8	2	23*	-2	31*	4	20*
CC(C)(C)NC(=O)c1ccc2c(c1)N(CC(=O)N1CCCCC1)C(=O)C(C)(C)O2	6	9	-1	-6	0	0	nt	nt	nt
CC1CCCN(CCCOc2ccc(Br)cc2Cl)C1 (stereo unspecified)	1	30	1	3	17*	-4	30*	23*	11
Cn1c(NCc2cccc(Br)c2)nc2ccccc21	3	11	-1	-2	40*	2	53*	8	29*
CN1C[C@@H]2C(c3ccccc3)C3(c4ccc(C#N)cc4)CC2(C3)[C@H]1c1ccccc1 (stereo partly specified)	-4	-10	1	-6	0	2	nt	nt	nt
O=S(=O)(c1ccc2nc(SCc3ccc(Cl)cc3)[nH]c2c1)N1CCOCC1	-9	23	-2	-7	12*	4	18*	0	19*
COc1ccc(C(CNS(=O)(=O)c2cccc(F)c2)N2CCCC2)cc1 (stereo unspecified)	0	-34	-1	-1	0	3	nt	nt	nt
CC(C)COC(=O)Nc1nnc(Cc2ccccc2)s1	-4	-12	0	-7	10*	-3	3	5	4
O=C(CCCOc1ccc(Cl)cc1Cl)N1CCN(c2ccccn2)CC1	-4	8	4	-4	12*	0	20*	-1	14
CCOC(=O)[C@]12CCC=C1N(CCC1=CCCCC1)C(=O)[C@H](CC(=O)N1CCSCC1)C2	-3	nt	2	nt	0	0	nt	nt	nt
O=C(CN1C(=O)/C(=C2\SC(=S)N(CCS(=O)(=O)O)C2=O)c2ccccc21)Nc1cccc(Br)c1	21	-1	1	10	19*	14	20*	-5	1
CCN1C(=O)C(CC(=O)Nc2ccc(OC)cc2)N(CCc2ccccc2)C1=S (stereo unspecified)	1	19	-13	0	43*	0	40*	1	25*
COc1ccccc1-c1cc2nc(C)cc(C)n2n1	2	4	nt	-3	0	-1	nt	nt	nt
O=C(N/N=C\c1cn(-c2ccccc2)nc1-c1ccccc1)c1ccc2c(c1)OCO2	6	18	11	-1	0	0	nt	nt	nt
COc1ccc2[nH]c3nc(SCC(=O)Nc4ccc5c(c4)OCO5)nnc3c2c1	1	4	-5	-8	56*	1	88*	10	73*
SMILES	CSN inh	PREPL inhibitor	Neddyl block	Rpn11 block	TbMetRS inhib	HNF4A DNA FP	Tb MetRS conf	Jurkat tox	TbMetRS FP orth
CCOC(=O)c1ccc(NC(=O)Nc2ccc(F)cc2)cc1	2	1	16	0	0	-1	nt	nt	nt
CCC(C(=O)NC(C)(C)C)N(Cc1ccc(OC)cc1)C(=O)c1snc(C(N)=O)c1N (stereo unspecified)	2	nt	12	-7	0	1	nt	nt	nt
O=C(CSc1nc2ccc(Cl)cc2[nH]1)Nc1ccc2[nH]c(=O)[nH]c2c1	-3	8	5	9	8.3*	3	33*	-6	15
COc1ccc(-c2nn(-c3ccccc3)cc2CNC[C@H]2O[C@@H](n3cnc(C(N)=O)n3)[C@H](O)[C@@H]2O)cc1	1	nt	4	4	-3	-4	nt	nt	nt
Nc1c(C(=O)NCc2ccco2)c2nc3ccccc3nc2n1CCc1ccccc1F	1	22	nt	33	1	7	nt	nt	nt
CCOC(=O)C(/C=C(\C#N)C(=O)OCC)=C(/N)N1CCN(c2ccc(Cl)cc2)CC1	3	42	1	-2	40*	-1	49*	-3	24*
Cc1ccc2[nH]c(=O)c(CN(Cc3cccs3)Cc3nnnn3Cc3ccccc3)cc2c1	5	-19	-48	10	9.1*	12	21*	5	14
CN(CCC(=O)Nc1ccc2c(c1)OCO2)Cc1ccccc1	-4	13	5	3	2	0	nt	nt	nt
CC(=O)Nc1ccc(S(=O)(=O)N2CCC(Oc3ccc(-n4cnnn4)cc3)CC2)cc1	0	-9	-5	-2	6.0*	1	15*	6	5
CCCC(C)NC(=O)c1ccc2[nH]c3c(c2c1)CC(C)CC3 (stereo unspecified)	-8	1	24	-6	-1	-2	nt	nt	nt
CCOC(=O)[C@]12CCC=C1N(CCC1=CCCCC1)C(=O)[C@H](CC(=O)N1CCOCC1)C2	-10	nt	6	nt	0	3	nt	nt	nt
Nc1ncc(Br)cc1S(=O)(=O)NCCC(=O)Nc1cccc(Cl)c1	2	-9	2	1	11*	-2	17*	0	9

Source: PubChem BioAssay
